Test results taken from ChEMBL document CHEMBL1150402, “Carbon-11 labeled indolylpropylamine analog as a new potential PET agent for imaging of the serotonin transporter” (Bioorg Med Chem, 2008).

Columns and labels:
[1] = molecular target: T1, Sodium-dependent serotonin transporter (Homo sapiens, UniProt P31645); experiment: biochemical; type: cell-based, HEK293
[2] = molecular target: T1, Sodium-dependent serotonin transporter; experiment: biochemical; type: cell-based, HEK293; remark: listed apart in the source
[3] = molecular target: T2, 5-hydroxytryptamine receptor 1A (Rattus norvegicus, UniProt P19327); experiment: Displacement of [3H]8-OH-DPAT from 5HT1A receptor in rat cortical membrane; type: cell membranes
T2 sequence (P19327 whole entry): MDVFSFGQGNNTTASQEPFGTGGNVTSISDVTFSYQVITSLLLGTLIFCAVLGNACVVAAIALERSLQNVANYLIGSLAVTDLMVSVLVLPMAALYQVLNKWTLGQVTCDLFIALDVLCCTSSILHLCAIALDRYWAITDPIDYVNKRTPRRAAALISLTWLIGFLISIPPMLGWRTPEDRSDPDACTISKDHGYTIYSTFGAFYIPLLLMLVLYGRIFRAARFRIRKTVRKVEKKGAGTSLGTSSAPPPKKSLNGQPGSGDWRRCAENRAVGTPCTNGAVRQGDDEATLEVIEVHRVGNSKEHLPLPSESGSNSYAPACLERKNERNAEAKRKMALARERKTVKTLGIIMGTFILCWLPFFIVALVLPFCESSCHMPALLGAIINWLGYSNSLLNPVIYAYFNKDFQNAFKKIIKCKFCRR
How it was run: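 Cortex from female SPRD rats (~200 g), homogenized and washed in 50 mM Tris-HCl pH 7.4. Membranes in 50 mM Tris-HCl pH 7.4, 4 mM CaCl2, 0.1% ascorbic acid with 0.3 nM radioligand and 6-12 test concentrations, 21 °C for 60 min. Nonspecific: 10 uM serotonin. GF/B filtration, scintillation counting.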

[4] = molecular target: Sodium-dependent noradrenaline transporter (Homo sapiens, UniProt P23975); experiment: Displacement of [3H]nisoxetine from human NET expressed in HEK293 cells; type: cell-based
How it was run: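 Stably transfected HEK293 membrane preparation (50-80 ug protein/tube) in 50 mM Tris-HCl pH 7.4, 120 mM NaCl, 5 mM KCl. 0.5 nM radioligand with 6-12 test concentrations, 21 °C for 60 min. Nonspecific: 100 uM protriptyline. GF/B filtration, scintillation counting. Triplicates per experiment; IC50 by nonlinear fitting, converted to Ki.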

[5] = molecular target: Sodium-dependent dopamine transporter (Homo sapiens, UniProt Q01959); experiment: Displacement of [3H]WIN-35428 from human DAT expressed in HEK293 cells; type: cell-based
How it was run: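 Stably transfected HEK293 membrane preparation (50-80 ug protein/tube) in 50 mM Tris-HCl pH 7.4, 100 mM NaCl. 0.5 nM radioligand with 6-12 test concentrations, on ice for 120 min. Nonspecific: 10 uM GBR12909. GF/B filtration, ice-cold Tris washes, scintillation counting. Triplicates per experiment; IC50 by iterative nonlinear fitting, converted to Ki.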

Chain of Sodium-dependent dopamine transporter (Q01959 whole entry): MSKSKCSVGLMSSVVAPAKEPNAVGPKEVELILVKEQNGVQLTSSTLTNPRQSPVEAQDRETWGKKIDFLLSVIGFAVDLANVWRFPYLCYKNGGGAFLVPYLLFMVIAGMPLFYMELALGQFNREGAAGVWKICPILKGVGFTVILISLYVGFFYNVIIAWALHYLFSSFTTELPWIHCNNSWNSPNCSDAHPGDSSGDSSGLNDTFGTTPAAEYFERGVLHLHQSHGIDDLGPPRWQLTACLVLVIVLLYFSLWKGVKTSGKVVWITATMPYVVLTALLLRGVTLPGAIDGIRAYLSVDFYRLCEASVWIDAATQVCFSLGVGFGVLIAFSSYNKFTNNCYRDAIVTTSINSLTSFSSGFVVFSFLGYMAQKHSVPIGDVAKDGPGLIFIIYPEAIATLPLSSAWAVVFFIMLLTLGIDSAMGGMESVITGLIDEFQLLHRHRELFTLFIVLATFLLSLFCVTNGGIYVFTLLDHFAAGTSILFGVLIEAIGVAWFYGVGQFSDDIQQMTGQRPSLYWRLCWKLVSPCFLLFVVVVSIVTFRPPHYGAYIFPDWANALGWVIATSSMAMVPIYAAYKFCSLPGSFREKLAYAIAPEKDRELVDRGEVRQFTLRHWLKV
Chain of Sodium-dependent noradrenaline transporter (P23975 whole entry): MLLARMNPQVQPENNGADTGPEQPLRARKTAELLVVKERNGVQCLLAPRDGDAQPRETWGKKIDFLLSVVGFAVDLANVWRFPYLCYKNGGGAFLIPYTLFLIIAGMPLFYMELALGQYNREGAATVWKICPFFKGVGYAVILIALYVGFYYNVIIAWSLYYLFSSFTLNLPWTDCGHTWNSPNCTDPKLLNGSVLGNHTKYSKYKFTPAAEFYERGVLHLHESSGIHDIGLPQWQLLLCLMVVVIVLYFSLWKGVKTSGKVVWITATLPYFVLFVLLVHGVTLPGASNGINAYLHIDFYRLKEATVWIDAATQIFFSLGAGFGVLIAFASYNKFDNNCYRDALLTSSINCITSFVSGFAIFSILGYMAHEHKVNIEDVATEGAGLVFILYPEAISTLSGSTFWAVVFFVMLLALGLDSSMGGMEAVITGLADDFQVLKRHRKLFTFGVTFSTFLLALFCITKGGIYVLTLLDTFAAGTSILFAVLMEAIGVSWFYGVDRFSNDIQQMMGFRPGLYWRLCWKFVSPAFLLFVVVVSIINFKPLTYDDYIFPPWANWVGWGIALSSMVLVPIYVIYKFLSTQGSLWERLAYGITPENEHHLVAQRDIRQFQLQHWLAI
T1 sequence (P31645 whole entry): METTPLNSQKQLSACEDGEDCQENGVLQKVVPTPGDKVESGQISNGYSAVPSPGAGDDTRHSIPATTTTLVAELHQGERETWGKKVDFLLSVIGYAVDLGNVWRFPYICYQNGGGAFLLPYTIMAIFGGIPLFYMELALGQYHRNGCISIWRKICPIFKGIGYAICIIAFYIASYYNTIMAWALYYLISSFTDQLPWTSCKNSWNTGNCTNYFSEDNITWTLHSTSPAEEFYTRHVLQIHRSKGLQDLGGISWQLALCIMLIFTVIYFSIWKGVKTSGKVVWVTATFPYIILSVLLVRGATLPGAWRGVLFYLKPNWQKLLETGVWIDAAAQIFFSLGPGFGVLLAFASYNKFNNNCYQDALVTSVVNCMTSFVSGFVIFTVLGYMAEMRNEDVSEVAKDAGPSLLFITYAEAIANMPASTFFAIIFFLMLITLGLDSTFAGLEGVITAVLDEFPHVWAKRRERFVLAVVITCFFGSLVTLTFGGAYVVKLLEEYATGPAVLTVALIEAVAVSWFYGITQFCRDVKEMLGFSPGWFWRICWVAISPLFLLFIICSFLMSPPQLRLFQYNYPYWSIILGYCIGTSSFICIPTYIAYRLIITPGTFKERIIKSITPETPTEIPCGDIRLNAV

Question: Which Ki [1] does the source give for `[11CH3]Oc1cccc2c1CCN(CCCc1c[nH]c3ccc(F)cc13)C2` here?
Answer: The Ki was 6.46 nM.

Question: What about the Ki [2] of the same molecule?
Answer: The Ki was 44.7 nM.

Question: What about the Ki [3] of the same molecule?
Answer: The Ki was 164 nM.

Question: What about the Ki [4] of the same molecule?
Answer: The Ki was 2880 nM.

Question: And the Ki [5]?
Answer: The Ki was 1480 nM.

Question: For `CNC(C)Cc1ccc2c(c1)OCO2` (configuration not stated) [MIDOMAFETAMINE], which Ki [1] is on record?
Answer: Its Ki is 0.73 nM.

Question: And the Ki [2]?
Answer: Its Ki is 2.03 nM.

Question: `[11CH3]Oc1ccc2c(c1)CCN(CCCc1c[nH]c3ccc(F)cc13)C2` was tested. Which Ki [1] did it give?
Answer: The Ki was 4.11 nM.

Question: What about the Ki [2] of the same molecule?
Answer: Its Ki is 25.3 nM.

Question: What about the Ki [3] of the same molecule?
Answer: The Ki was 54 nM.

Question: And the Ki [4]?
Answer: The Ki was 1680 nM.

Question: What about the Ki [5] of the same molecule?
Answer: Its Ki is 2490 nM.

Question: How did the Ki [1] turn out when `[11CH3]Oc1ccc2c(c1)CCN(CCCc1c[nH]c3ccc(I)cc13)C2` was run?
Answer: The Ki was 374 nM.

Question: What about the Ki [2] of the same molecule?
Answer: Its Ki is 1110 nM.

Question: And the Ki [3]?
Answer: Its Ki is 685 nM.

Question: And the Ki [4]?
Answer: Its Ki is 712 nM.

Question: What about the Ki [5] of the same molecule?
Answer: Its Ki is 3650 nM.

Question: `[11CH3]Oc1ccc2c(c1)CCN(CCCc1c[nH]c3ccc(Br)cc13)C2` was tested. Which Ki [1] did it give?
Answer: The Ki was 11.4 nM.

Question: What about the Ki [2] of the same molecule?
Answer: Its Ki is 13.3 nM.

Question: What about the Ki [3] of the same molecule?
Answer: The Ki was 50 nM.

Question: And the Ki [4]?
Answer: Its Ki is 2770 nM.

Question: And the Ki [5]?
Answer: Its Ki is 1030 nM.

Question: Which Ki [1] does the source give for `[11CH3]Oc1cccc2c1CCN(CCCc1c[nH]c3ccc(I)cc13)C2` here?
Answer: The Ki was 213 nM.

Question: What about the Ki [2] of the same molecule?
Answer: The Ki was 2660 nM.

Question: What about the Ki [3] of the same molecule?
Answer: The Ki was 1120 nM.

Question: What about the Ki [4] of the same molecule?
Answer: Its Ki is 1810 nM.

Question: What about the Ki [5] of the same molecule?
Answer: The Ki was 1160 nM.

Question: `[11CH3]Oc1cccc2c1CCN(CCCc1c[nH]c3ccc(Br)cc13)C2` was tested. Which Ki [1] did it give?
Answer: The Ki was 1910 nM.

Question: And the Ki [2]?
Answer: Its Ki is 2980 nM.

Question: And the Ki [3]?
Answer: The Ki was 1990 nM.

Question: What about the Ki [4] of the same molecule?
Answer: The Ki was 6600 nM.

Question: What about the Ki [5] of the same molecule?
Answer: Its Ki is 3490 nM.
